Source: ChEMBL document CHEMBL1148130, “Derrisin, a new rotenoid from Derris malaccensis plain and anti-Helicobacter pylori activity of its related constituents” (2002)
In brackets after ≈: the same amount, converted by molar mass. Activity calls are given as the source filed them. The rule behind the calls is not given here.

Key:
Bacillus subtilis = assay: Antibacterial activity against Bacillus subtilis ATCC 6633 at 625 ug/mL after 24 hrs by conventional well agar method; format: functional, organism-based
Escherichia coli = assay: Antibacterial activity against Escherichia coli ATCC 10536 at 625 ug/mL after 24 hrs by conventional well agar method; format: functional, organism-based
Micrococcus luteus = assay: Antibacterial activity against Micrococcus luteus ATCC 9341 at 625 ug/mL after 24 hrs by conventional well agar method; format: functional, organism-based
Candida albicans = assay: Antifungal activity against Candida albicans ATCC 10231 at 625 ug/mL after 24 hrs by conventional well agar method; format: functional, organism-based
Bacteroides fragilis = assay: Antibacterial activity against Bacteroides fragilis ATCC 25285 at 625 ug/mL after 24 hrs by conventional well agar method; format: functional, organism-based
Pseudomonas aeruginosa = assay: Antibacterial activity against Pseudomonas aeruginosa ATCC 9027 at 625 ug/mL after 24 hrs by conventional well agar method; format: functional, organism-based
Helicobacter pylori = assay: Antibacterial activity against Helicobacter pylori 31A after 48 hrs by serial doubling dilution method; format: functional
Method in brief: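 H. pylori strain 31 A (stomach ulcer isolate) in brain-heart infusion broth with 10% fetal bovine serum, grown in test tubes under 10% CO2, 5% O2 and 85% N2 at 37 °C. Serial doubling dilutions made in 10% aqueous DMSO and added as 10% of the medium, with 5% culture inoculum. Incubated 37 °C for 48 h. MIC taken as the lowest concentration with no visible growth.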

Row | SMILES | Activity (Bacillus subtilis) | Activity (Escherichia coli) | Activity (Micrococcus luteus) | Activity (Candida albicans) | Activity (Bacteroides fragilis) | Activity (Pseudomonas aeruginosa) | MIC (Helicobacter pylori) [µg/mL]
1 | COc1cc2c(cc1OC)Oc1c(oc3c4c(ccc3c1=O)OC(C)(C)C=C4)CO2 | inactive | inactive | inactive | inactive | inactive | inactive | 4 (≈ 9.79 µM)
2 | COc1cc2c(cc1OC)[C@]1(O)C(=O)c3ccc4c(c3O[C@@H]1CO2)[C@H](O)[C@@H](O)C(C)(C)O4 | inactive | inactive | inactive | inactive | inactive | inactive | > 88
3 | CC[C@H]1OC(=O)[C@H](C)[C@@H](O[C@H]2C[C@@](C)(OC)[C@@H](O)[C@H](C)O2)[C@H](C)[C@@H](O[C@@H]2O[C@H](C)C[C@H](N(C)C)[C@H]2O)[C@](C)(OC)C[C@@H](C)C(=O)[C@H](C)[C@@H](O)[C@]1(C)O [CLARITHROMYCIN] | inactive | inactive | inactive | inactive | inactive | inactive | 0.05 (≈ 0.0668 µM)
4 | COc1cc2c(cc1OC)[C@@H]1C(=O)c3ccc4c(c3O[C@@H]1CO2)C=CC(C)(C)O4 [DEGUELIN] | inactive | inactive | inactive | inactive | inactive | inactive | 0.6 (≈ 1.52 µM)
5 | COc1cc2c(cc1OC)-c1c(oc3c4c(ccc3c1=O)OC(C)(C)C=C4)CO2 [DEHYDRODEGUELIN] | inactive | inactive | inactive | inactive | inactive | inactive | 4 (≈ 10.2 µM)
6 | C=C(C)[C@H]1Cc2c(ccc3c(=O)c4c(oc23)COc2cc(OC)c(OC)cc2-4)O1 [DEHYDROROTENONE] | inactive | inactive | inactive | inactive | inactive | inactive | 9.8 (≈ 25 µM)
7 | COc1cc2c(cc1OC)[C@@H]1C(=O)c3ccc4c(c3O[C@@H]1CO2)[C@H](O)[C@@H](O)C(C)(C)O4 [DERRISIN] | inactive | inactive | inactive | inactive | inactive | inactive | 85 (≈ 198 µM)
8 | COc1cc2c(cc1OC)[C@@H]1C(=O)c3ccc4occc4c3O[C@@H]1CO2 [ELLIPTONE] | inactive | inactive | inactive | inactive | inactive | inactive | 3 (≈ 8.51 µM)
9 | C=C(C)[C@H]1Cc2c(ccc3c2O[C@@H]2COc4cc(OC)c(OC)cc4[C@]2(O)C3=O)O1 [ROTENOLONE] | inactive | inactive | inactive | inactive | inactive | inactive | 1.3 (≈ 3.17 µM)
10 | C=C(C)[C@H]1Cc2c(ccc3c2O[C@@H]2COc4cc(OC)c(OC)cc4[C@@H]2C3=O)O1 [ROTENONE] | inactive | inactive | inactive | inactive | inactive | inactive | 1.3 (≈ 3.3 µM)
11 | COc1cc2c(cc1OC)[C@]1(O)C(=O)c3ccc4c(c3O[C@@H]1CO2)C=CC(C)(C)O4 [TEPHROSIN] | inactive | inactive | inactive | inactive | inactive | inactive | 0.3 (≈ 0.731 µM)
12 | COc1cc2c(cc1OC)[C@@H]1C(=O)c3c(O)cc4c(c3O[C@@H]1CO2)C=CC(C)(C)O4 [TOXICAROL] | inactive | inactive | inactive | inactive | inactive | inactive | 0.3 (≈ 0.731 µM)
